Data set [1] deals with T1, Myosin light chain kinase 2, skeletal/cardiac muscle (Homo sapiens, UniProt Q9H1R3). The experiment in a line: Inhibition of full length recombinant human MYLK2 using KKLNRTLSFAEPG as substrate incubated for 40 mins in presence of [gamma-33P-ATP] by radiometric scintillation assay. The procedure, abridged:
(§1)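 Eurofins radiometric enzymatic assay with ATP at Km for each kinase. IC50 was derived from a 9-point dose–response curve run in duplicate.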

In data set [2] the target is T1, Myosin light chain kinase 2, skeletal/cardiac muscle. The data set can be described thus: Inhibition of NanoLuc-fused MYLK2 (unknown origin) expressed in HEK293 cells incubated for 2 hrs by NanoBRET assay. The class given is cell-based. The procedure, abridged: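 Cellular NanoBRET target-engagement assays were run by Carna Biosciences to the manufacturer's protocol. Dose–response was in singlicate, with compounds tested at concentrations up to 10 μM.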

A short description of data set [3]: Kinetic solubility of compound in PBS at pH 7.4 incubated for 24 hrs by chemiluminscent nitrogen detection method. The class given is physicochemical. Conditions: buffer, pH 7.4, 24 h. The procedure, abridged:
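Filtrates were quantified by total chemiluminescent nitrogen determination against a calibration curve, with correction for background nitrogen from DMSO and medium.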

In data set [4] the target is T2, Serine/threonine-protein kinase 17A (Homo sapiens, UniProt Q9UEE5).
T2 sequence (Q9UEE5 whole entry): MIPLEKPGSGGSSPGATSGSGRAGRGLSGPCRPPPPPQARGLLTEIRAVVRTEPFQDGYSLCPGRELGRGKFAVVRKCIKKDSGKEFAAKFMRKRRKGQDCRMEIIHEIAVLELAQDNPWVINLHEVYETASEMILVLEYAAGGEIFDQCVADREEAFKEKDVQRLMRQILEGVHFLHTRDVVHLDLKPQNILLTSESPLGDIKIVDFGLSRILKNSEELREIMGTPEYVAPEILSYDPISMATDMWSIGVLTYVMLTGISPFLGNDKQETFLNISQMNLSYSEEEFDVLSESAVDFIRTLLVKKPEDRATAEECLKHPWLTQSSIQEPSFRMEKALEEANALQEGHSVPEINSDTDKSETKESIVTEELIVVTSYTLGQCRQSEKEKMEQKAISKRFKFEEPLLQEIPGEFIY
The experiment in a line: Displacement of tracer K9 from NLuc fused DRAK1 (unknown origin) expressed in HEK293 cells by NanoBRET assay. The class given is cell-based.

The target in data set [5] is T3, Serine/threonine-protein kinase TBK1 (Homo sapiens, UniProt Q9UHD2).
T3 sequence (Q9UHD2 whole entry): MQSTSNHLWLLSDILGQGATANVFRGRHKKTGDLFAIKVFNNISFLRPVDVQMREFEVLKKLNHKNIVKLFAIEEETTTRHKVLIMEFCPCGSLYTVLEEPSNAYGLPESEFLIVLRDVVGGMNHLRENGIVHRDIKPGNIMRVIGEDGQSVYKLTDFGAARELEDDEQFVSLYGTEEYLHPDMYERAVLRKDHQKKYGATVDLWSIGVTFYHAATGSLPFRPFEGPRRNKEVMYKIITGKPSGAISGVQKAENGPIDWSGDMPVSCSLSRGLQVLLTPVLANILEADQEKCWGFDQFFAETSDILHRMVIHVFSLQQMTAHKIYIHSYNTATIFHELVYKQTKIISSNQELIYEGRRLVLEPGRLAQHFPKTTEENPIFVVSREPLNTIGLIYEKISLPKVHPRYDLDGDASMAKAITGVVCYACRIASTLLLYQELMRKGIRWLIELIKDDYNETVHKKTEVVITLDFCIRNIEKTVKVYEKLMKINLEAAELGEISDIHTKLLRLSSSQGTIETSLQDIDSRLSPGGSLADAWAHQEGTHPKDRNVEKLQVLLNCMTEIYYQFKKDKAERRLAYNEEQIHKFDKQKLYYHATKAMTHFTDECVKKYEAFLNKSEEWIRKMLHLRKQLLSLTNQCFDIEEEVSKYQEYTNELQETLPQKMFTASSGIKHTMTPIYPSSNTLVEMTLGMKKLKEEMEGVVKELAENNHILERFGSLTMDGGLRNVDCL
The data set can be described thus: Displacement of tracer K5 from NLuc fused TBK1 (unknown origin) expressed in HEK293 cells by NanoBRET assay. The class given is cell-based. The method in brief: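 HEK293 cells grown in DMEM with 10% FBS at 37 °C, 5% CO2. NanoBRET assay run in dose–response per manufacturer's protocol with tracer K-5 at 0.5 μM. SEM calculated for assays run more than once.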
In general terms: Bioluminescence resonance energy transfer reports proximity on the nanometre scale.

The target of data set [6] is T4, Serine/threonine-protein kinase 17B (Homo sapiens) (UniProt O94768).
T4 sequence (whole entry): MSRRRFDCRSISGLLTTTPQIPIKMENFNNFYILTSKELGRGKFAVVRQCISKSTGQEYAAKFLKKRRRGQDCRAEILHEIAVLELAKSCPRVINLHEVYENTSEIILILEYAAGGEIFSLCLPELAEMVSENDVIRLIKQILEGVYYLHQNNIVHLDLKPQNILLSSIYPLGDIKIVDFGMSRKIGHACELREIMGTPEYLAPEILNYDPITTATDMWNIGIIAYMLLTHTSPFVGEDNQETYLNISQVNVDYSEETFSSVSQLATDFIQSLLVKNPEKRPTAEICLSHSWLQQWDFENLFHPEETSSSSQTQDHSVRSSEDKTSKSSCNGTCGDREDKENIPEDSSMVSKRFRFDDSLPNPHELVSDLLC
The experiment in a line: Inhibition of full length recombinant human DRAK2 using KKRPQRRYSNVF as substrate at 1 uM incubated for 120 mins in presence of [gamma-33P-ATP] by radiometric scintillation assay relative to control. The method in brief: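 Eurofins radiometric kinase assay with ATP at Km for each kinase. Compound was tested at a single 1 μM concentration in duplicate, and the result is reported as percent of control.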

Data set [7] is described as follows: Effective permeability in PBS at 7.4 incubated for 5 hrs by PAMPA analysis. Conditions: pH 7.4, 5 h. The class given is ADME. The method in brief: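 PAMPA: DMSO stocks were diluted in PBS pH 7.4 and placed in the donor compartment, with PBS pH 7.4 in the acceptor, for 5 h. Both compartments were quantified by CLND against a calibration curve, with background nitrogen correction. Effective permeability was calculated from donor and acceptor concentrations using measured rather than assumed solubility.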

The target of data set [8] is MAP/microtubule affinity-regulating kinase 3 (Homo sapiens, UniProt P27448). The data set can be described thus: Displacement of tracer K9 from NLuc fused MARK3 (unknown origin) expressed in HEK293 cells by NanoBRET assay. The format is cell-based.
Data set [9] concerns the target T5, MAP/microtubule affinity-regulating kinase 4 (Homo sapiens, UniProt Q96L34).
T5 sequence (Q96L34 whole entry): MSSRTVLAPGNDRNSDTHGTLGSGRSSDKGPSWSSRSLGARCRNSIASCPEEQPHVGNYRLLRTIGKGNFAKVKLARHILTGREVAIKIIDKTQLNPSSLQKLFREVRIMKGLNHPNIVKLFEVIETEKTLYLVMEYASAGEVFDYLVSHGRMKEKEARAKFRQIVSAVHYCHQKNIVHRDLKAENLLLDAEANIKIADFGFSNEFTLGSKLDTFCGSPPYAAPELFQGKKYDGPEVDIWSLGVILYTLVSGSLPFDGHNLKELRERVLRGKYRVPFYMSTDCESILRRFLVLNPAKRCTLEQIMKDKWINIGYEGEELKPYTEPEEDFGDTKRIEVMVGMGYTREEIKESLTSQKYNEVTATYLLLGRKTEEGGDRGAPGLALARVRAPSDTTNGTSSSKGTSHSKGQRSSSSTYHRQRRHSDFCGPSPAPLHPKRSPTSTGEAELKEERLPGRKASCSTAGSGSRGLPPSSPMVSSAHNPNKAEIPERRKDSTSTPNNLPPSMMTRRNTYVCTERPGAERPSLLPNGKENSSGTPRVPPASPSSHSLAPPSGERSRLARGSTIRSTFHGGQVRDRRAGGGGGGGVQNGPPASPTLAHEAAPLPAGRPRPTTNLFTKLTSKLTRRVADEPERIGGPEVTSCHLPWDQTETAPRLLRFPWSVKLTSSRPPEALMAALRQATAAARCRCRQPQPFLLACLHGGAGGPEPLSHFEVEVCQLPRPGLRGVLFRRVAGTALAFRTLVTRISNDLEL
The experiment in a line: Displacement of tracer K5 from NLuc fused MARK4 (unknown origin) expressed in HEK293 cells by NanoBRET assay. The format is cell-based.

For data set [10], the target named is T6, Leucine-rich repeat serine/threonine-protein kinase 2 (Homo sapiens, UniProt Q5S007). The experiment in a line: Inhibition of NanoLuc-fused LRRK2 (unknown origin) expressed in HEK293 cells incubated for 2 hrs by NanoBRET assay. The class given is cell-based. The method in brief:
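Cellular target engagement by NanoBRET in dose–response, done in singlicate by Carna Biosciences following the manufacturer's protocol. Compounds tested at concentrations up to 10 μM.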

The target in data set [11] is T6, Leucine-rich repeat serine/threonine-protein kinase 2. The data set can be described thus: Inhibition of recombinant human LRRK2 (970 to end residues) using RLGRDKYKTLRQIRQ as substrate incubated for 40 mins in presence of [gamma-33P-ATP] by radiometric scintillation assay. The method in brief:
(§2)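 Eurofins radiometric kinase assay run at ATP equal to Km for each kinase. 9-point dose–response in duplicate gives the IC50.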

In data set [12] the target is Serine/threonine-protein kinase NIM1 (Homo sapiens, UniProt Q8IY84). The experiment in a line: Inhibition of full length recombinant human NIM1 using KKKVSRSGLYRSPSMPENLNRPR as substrate incubated for 40 mins in presence of [gamma-33P-ATP] by radiometric scintillation assay. The method in brief:
as §1

Data set [13] concerns the target Macrophage colony-stimulating factor 1 receptor (Homo sapiens, UniProt P07333). The data set can be described thus: Inhibition of NanoLuc-fused CSF1R (unknown origin) expressed in HEK293 cells incubated for 2 hrs by NanoBRET assay. The class given is cell-based.
The target in data set [14] is Death-associated protein kinase 3 (Homo sapiens, UniProt O43293). The data set can be described thus: Inhibition of recombinant human ZIPK (1 to 290 residues) using KKLNRTLSFAEPG as substrate measured after 40 mins in presence of [gamma33P]ATP by radiometric scintillation counting method. The method in brief: as §1
Data set [15] has as its target T7, Inhibitor of nuclear factor kappa-B kinase subunit epsilon (Homo sapiens, UniProt Q14164).
T7 sequence (Q14164 whole entry): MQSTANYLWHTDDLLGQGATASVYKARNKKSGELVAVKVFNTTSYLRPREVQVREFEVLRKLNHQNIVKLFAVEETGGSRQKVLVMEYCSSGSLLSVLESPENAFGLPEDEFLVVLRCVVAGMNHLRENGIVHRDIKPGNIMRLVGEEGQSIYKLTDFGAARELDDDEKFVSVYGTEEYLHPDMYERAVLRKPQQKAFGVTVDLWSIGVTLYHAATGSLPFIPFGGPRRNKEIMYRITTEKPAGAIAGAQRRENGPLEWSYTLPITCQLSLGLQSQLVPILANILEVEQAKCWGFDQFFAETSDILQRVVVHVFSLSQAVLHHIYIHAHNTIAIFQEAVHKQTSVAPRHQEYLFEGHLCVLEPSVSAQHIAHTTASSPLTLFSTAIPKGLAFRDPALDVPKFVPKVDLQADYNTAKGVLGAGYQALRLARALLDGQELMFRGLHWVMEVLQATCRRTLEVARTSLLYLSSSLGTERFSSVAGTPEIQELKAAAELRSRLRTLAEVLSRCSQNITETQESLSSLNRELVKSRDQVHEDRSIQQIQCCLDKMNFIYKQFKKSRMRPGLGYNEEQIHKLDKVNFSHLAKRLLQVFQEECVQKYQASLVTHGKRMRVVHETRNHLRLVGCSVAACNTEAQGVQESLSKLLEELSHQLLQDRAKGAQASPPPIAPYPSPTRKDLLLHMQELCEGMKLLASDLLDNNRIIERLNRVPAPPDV
The data set can be described thus: Inhibition of full length recombinant human IKKepsilon using casein as substrate incubated for 40 mins in presence of [gamma-33P-ATP] by radiometric scintillation assay. The method in brief: as §2

In data set [16] the target is MAP kinase-interacting serine/threonine-protein kinase 2 (Homo sapiens, UniProt Q9HBH9). The data set can be described thus: Inhibition of full length recombinant human MKNK2 using myelin basic protein as substrate incubated for 40 mins in presence of [gamma-33P-ATP] by radiometric scintillation assay. The method in brief:
as §2

The nature of data set [17]: Inhibition of human TTBK1 (1 to 479 residues) using Casein as substrate measured after 40 mins in presence of [gamma33P]ATP by scintillation counting method. The procedure, abridged:
as §2

A word on the IC50: it is the concentration that gives 50% inhibition.

T1 sequence (Q9H1R3 whole entry): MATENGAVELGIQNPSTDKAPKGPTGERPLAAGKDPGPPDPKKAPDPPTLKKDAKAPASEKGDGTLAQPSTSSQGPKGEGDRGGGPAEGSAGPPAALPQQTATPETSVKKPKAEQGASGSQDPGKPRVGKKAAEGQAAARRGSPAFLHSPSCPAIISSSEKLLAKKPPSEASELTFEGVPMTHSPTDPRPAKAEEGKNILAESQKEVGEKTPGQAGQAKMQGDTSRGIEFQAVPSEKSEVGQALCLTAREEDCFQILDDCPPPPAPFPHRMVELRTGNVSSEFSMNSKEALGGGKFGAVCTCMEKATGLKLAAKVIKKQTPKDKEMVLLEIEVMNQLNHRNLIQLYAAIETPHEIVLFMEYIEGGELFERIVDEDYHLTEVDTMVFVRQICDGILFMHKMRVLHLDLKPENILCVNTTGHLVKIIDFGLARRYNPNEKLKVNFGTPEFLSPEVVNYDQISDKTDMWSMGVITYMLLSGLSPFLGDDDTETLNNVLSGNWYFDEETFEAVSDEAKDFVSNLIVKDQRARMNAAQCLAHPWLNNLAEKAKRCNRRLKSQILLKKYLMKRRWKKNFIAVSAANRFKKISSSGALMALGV
Sequence of MAP/microtubule affinity-regulating kinase 3 (P27448 whole entry, the tested form may be a part): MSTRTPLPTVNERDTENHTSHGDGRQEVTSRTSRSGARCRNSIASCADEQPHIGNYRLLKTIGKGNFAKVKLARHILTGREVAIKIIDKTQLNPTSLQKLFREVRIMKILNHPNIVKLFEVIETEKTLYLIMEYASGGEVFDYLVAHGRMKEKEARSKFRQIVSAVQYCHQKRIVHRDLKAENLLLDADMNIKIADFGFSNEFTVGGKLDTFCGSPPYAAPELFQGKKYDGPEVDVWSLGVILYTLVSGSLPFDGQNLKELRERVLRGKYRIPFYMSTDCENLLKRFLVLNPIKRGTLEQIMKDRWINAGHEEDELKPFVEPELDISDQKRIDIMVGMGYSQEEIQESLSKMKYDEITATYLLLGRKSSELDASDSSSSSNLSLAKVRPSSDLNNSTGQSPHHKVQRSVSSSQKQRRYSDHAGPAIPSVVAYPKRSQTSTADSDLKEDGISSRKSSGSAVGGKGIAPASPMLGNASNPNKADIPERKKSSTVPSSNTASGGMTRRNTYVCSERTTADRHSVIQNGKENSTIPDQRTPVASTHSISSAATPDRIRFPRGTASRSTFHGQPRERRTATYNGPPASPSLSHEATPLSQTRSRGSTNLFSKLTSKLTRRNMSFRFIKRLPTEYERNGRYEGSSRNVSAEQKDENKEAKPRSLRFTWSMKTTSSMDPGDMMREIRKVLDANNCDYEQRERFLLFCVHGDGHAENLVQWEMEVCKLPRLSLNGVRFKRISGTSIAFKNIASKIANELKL
T6 sequence (Q5S007 whole entry, the tested form may be a part): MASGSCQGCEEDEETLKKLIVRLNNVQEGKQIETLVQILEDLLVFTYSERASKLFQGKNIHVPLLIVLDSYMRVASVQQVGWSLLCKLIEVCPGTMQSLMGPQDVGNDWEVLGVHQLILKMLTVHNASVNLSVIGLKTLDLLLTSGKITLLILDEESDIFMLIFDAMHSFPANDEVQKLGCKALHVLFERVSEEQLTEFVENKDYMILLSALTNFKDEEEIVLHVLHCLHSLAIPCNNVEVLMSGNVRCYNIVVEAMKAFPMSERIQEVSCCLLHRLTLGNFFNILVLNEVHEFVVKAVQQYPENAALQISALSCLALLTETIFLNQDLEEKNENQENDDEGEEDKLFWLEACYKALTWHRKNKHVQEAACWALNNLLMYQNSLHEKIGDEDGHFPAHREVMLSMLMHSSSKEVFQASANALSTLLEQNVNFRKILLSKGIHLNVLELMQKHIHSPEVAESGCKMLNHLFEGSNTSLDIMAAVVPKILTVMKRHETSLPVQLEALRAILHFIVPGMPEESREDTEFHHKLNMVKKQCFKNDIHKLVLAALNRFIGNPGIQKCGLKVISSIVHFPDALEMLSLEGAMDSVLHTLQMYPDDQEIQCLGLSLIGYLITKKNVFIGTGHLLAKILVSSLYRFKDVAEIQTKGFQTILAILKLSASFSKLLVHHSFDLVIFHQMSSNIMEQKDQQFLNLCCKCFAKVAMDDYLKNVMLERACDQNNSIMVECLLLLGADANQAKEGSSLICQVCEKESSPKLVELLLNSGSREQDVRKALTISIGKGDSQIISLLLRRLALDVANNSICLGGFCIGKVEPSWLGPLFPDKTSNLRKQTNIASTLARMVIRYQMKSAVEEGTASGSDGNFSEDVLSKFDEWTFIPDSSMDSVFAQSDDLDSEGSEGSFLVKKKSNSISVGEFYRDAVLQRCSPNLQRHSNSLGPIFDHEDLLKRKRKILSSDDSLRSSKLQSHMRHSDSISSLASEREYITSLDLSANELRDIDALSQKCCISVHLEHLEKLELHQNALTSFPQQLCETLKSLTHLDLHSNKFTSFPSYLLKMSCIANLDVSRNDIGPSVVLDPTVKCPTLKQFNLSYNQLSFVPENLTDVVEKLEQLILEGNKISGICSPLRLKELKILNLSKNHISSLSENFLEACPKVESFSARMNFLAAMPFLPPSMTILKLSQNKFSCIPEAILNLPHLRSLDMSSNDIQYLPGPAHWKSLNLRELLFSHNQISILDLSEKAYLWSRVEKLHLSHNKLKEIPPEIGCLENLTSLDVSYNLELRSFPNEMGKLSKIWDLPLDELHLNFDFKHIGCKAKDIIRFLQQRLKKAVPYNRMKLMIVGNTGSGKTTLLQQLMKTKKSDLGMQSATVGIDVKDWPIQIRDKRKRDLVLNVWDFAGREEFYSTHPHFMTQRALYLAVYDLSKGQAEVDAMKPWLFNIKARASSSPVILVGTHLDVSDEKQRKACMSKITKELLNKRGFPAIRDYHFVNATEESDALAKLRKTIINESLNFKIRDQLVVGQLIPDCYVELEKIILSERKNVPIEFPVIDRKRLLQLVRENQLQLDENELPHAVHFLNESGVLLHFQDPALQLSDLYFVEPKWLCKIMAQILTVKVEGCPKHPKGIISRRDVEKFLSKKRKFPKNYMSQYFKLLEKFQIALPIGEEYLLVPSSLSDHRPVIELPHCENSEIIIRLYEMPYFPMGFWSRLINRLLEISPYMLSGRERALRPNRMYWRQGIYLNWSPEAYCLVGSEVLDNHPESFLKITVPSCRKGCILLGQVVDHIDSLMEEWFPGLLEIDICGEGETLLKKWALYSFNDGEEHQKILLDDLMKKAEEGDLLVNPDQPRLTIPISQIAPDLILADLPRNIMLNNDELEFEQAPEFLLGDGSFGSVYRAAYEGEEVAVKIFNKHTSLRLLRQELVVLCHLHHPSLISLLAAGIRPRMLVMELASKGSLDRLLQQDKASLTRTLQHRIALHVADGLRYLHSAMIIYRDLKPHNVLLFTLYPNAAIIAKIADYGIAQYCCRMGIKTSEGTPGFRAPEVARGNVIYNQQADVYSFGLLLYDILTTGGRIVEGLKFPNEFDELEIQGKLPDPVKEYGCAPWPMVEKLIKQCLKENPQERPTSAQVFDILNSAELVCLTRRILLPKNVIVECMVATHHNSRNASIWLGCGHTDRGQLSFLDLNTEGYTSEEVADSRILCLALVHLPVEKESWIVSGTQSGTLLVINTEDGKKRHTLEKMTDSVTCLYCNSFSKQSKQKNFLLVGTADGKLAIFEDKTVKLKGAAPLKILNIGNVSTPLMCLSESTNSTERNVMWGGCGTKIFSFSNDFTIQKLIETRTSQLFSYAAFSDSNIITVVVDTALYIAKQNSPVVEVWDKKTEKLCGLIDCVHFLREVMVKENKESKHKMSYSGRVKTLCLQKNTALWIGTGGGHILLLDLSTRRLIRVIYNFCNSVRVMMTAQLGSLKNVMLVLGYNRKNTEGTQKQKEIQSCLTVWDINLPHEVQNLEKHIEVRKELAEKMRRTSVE
Sequence of MAP kinase-interacting serine/threonine-protein kinase 2 (Q9HBH9 whole entry): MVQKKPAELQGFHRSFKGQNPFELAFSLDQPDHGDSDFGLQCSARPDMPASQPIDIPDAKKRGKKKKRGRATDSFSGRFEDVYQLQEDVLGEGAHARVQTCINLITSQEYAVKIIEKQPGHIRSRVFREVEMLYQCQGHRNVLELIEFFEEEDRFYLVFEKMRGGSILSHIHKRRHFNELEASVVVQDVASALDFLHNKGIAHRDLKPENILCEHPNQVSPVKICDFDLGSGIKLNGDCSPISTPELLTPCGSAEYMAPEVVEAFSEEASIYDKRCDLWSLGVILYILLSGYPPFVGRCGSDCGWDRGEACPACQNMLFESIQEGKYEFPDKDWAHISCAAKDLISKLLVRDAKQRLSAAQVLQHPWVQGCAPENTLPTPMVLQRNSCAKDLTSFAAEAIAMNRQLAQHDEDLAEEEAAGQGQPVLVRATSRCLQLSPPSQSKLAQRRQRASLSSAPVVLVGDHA
Sequence of Death-associated protein kinase 3 (O43293 whole entry, the tested form may be a part): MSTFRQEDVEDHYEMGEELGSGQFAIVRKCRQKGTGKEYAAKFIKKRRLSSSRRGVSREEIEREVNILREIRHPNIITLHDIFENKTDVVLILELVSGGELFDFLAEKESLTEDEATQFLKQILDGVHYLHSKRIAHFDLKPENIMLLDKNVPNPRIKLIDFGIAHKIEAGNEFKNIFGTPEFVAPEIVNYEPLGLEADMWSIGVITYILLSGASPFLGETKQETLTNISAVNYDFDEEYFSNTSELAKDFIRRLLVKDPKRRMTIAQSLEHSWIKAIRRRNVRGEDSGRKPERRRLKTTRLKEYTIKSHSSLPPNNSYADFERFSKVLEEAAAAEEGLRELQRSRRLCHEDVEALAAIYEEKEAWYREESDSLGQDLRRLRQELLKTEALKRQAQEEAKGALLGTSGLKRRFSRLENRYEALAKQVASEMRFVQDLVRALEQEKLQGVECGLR

As to `Cc1nn(CC(F)(F)F)cc1Nc1nccc(NCCc2cnc[nH]2)n1`, the IC50 is 0.479 µM in data set [1]; 3.67 µM in data set [2]; over 10 µM in data set [4]; over 10 µM in [5]; over 10 µM in data set [8]; over 10 µM in data set [9]. The molecule also had a Kinetic solubility in data set [3] of 177 µM. Moreover, the % control in data set [6] stood at 91%. Moreover, the Peff in data set [7] was 6.23 10^-8cm/s.
Take `Cc1nn(CC(F)(F)F)cc1Nc1ncc(C2CC2)c(NCCc2c[nH]cn2)n1`: the IC50 in [1] is 1.12 µM; in [10], over 10 µM; in [4], over 10 µM; in data set [11] it was 0.089 µM; in [12] it was 4.4 µM; in data set [5] it was over 10 µM. Besides, the IC50 in [8] and in [9] was over 10 µM throughout. The same molecule showed a Kinetic_solubility in [3] of 171 µM. In addition, the % control in [6] turned out to be 59%. In [7], the Peff is given as 3.89 10^-7 cm/s.
As for `Cc1nn(CC(F)(F)F)cc1Nc1ncc(Br)c(NCc2ccc(S(N)(=O)=O)cc2)n1`, the IC50 in [13] is over 10 µM; in [4] it was over 10 µM; in data set [5], 0.339 µM; in data set [14] it was over 10 µM; in [8] it was over 10 µM; in data set [15], 0.552 µM. The IC50 in data set [9] is over 10 µM; in [16] it was 1.37 µM; in data set [17], 0.037 µM. In addition, the Kinetic_solubility in data set [3] was 176.9 µM. Besides, the Peff result in data set [7] (BLD = below limit of detection) was “Bld”.

(Values after ChEMBL document CHEMBL5046221, “Identification of Pyrimidine-Based Lead Compounds for Understudied Kinases Implicated in Driving Neurodegeneration” (J Med Chem, 2022).)
